Test results as given in ChEMBL document CHEMBL5247599, “New β-arylchalcogeno amines with procognitive properties targeting Carbonic Anhydrases and Monoamine Oxidases” (Eur J Med Chem, 2022).
The source made the active and inactive calls. The calls are words filed in the database; no cut-off is given here.

How the values were obtained:
[1] = biological target: Carbonic anhydrase 1 (Homo sapiens) (UniProt P00915); experiment: Binding affinity to human CA1 by phenol red dye based stopped flow CO2 hydration assay
How it was run: (§1)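 Purified recombinant human CA isoforms. CA-catalysed CO2 hydration was followed by stopped-flow with phenol red at 557 nm, taking initial rates over 10–100 s from at least six traces of the first 5–10% of reaction. Uncatalysed rates were subtracted. Activator stocks were 0.1 mM in deionised water, diluted down to 0.1 nM in assay buffer. K_A came from non-linear least-squares Michaelis–Menten fitting.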

[2] = biological target: Carbonic anhydrase 2 (Homo sapiens) (UniProt P00918); experiment: Binding affinity to human CA2 by phenol red dye based stopped flow CO2 hydration assay; how it was run: as §1
[3] = biological target: Carbonic anhydrase 3 (Homo sapiens) (UniProt P07451); experiment: Binding affinity to human CA3 by phenol red dye based stopped flow CO2 hydration assay; conditions: filed as activator; how it was run: as §1
[4] = biological target: Carbonic anhydrase 4 (Homo sapiens) (UniProt P22748); experiment: Binding affinity to human CA4 by phenol red dye based stopped flow CO2 hydration assay; conditions: filed as activator; how it was run: as §1
[5] = biological target: Carbonic anhydrase 5A, mitochondrial (Homo sapiens) (UniProt P35218); experiment: Binding affinity to human CA5a by phenol red dye based stopped flow CO2 hydration assay; conditions: filed as activator; how it was run: as §1
[6] = biological target: Carbonic anhydrase 5B, mitochondrial (Homo sapiens) (UniProt Q9Y2D0); experiment: Binding affinity to human CA5b by phenol red dye based stopped flow CO2 hydration assay; conditions: filed as activator; how it was run: as §1
[7] = biological target: Carbonic anhydrase 6 (Homo sapiens) (UniProt P23280); experiment: Binding affinity to human CA6 by phenol red dye based stopped flow CO2 hydration assay; how it was run: as §1
[8] = biological target: Carbonic anhydrase 7 (Homo sapiens) (UniProt P43166); experiment: Binding affinity to human CA7 by phenol red dye based stopped flow CO2 hydration assay; conditions: filed as activator; how it was run: as §1
[9] = biological target: Carbonic anhydrase 9 (Homo sapiens) (UniProt Q16790); experiment: Binding affinity to human CA9 by phenol red dye based stopped flow CO2 hydration assay; how it was run: as §1
[10] = biological target: Carbonic anhydrase 12 (Homo sapiens) (UniProt O43570); experiment: Binding affinity to human CA12 by phenol red dye based stopped flow CO2 hydration assay; conditions: filed as activator; how it was run: as §1
[11] = biological target: Carbonic anhydrase 13 (Homo sapiens) (UniProt Q8N1Q1); experiment: Binding affinity to human CA13 by phenol red dye based stopped flow CO2 hydration assay; conditions: filed as activator; how it was run: as §1
[12] = biological target: Carbonic anhydrase 14 (Homo sapiens) (UniProt Q9ULX7); experiment: Binding affinity to human CA14 by phenol red dye based stopped flow CO2 hydration assay; conditions: filed as activator; how it was run: as §1
[13] = biological target: T1, Amine oxidase [flavin-containing] A (Homo sapiens, UniProt P21397); experiment: Inhibition of human recombinant MAO-A assessed as inhibition of 4-hydroxyquinoline formation using kynuramine as substrate by fluorescence spectrophotometry analysis
T1 sequence (P21397 whole entry): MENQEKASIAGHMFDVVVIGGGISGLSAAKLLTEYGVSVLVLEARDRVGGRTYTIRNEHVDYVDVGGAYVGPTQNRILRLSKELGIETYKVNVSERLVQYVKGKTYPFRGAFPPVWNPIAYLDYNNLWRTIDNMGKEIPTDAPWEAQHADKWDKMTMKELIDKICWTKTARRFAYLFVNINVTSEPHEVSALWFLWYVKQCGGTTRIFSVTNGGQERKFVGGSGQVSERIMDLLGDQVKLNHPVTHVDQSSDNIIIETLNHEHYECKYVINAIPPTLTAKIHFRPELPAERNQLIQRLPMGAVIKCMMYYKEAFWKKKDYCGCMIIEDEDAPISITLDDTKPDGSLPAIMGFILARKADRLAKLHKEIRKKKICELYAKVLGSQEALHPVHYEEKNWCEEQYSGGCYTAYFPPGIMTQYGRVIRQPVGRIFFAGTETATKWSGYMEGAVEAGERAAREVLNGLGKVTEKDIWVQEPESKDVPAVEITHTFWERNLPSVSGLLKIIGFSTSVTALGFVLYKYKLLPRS
How it was run: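 Recombinant human MAO-A with kynuramine as substrate. The 4-hydroxyquinoline product was quantified by fluorescence spectrophotometry, and IC50 values were determined.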

Mus musculus [14] = experiment: Pro-cognitive activity in C57Bl6 mouse assessed as attenuation of long-term memory deficit by measuring increase in exploration time for novel object at 25 nmol/uL, icv measured after 24 hrs by novel object recognition test; format: functional, organism-based
How it was run: (§2)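 Novel object recognition in adult male C57Bl6 mice. Habituation was 10 min in an empty arena. Twenty-four hours later, mice explored two identical objects for 5 min, then received an immediate 5 µL lateral-ventricle infusion at 1 µL/min. A 5-min retention test with one familiar and one novel object followed 24 h later. Scores were % exploration time and DI = (tN−tF)/(tN+tF).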

Mus musculus [15] = experiment: Pro-cognitive activity in C57Bl6 mouse assessed as attenuation of long-term memory deficit by measuring increase in exploration time for novel object at 50 nmol/uL, icv measured after 24 hrs by novel object recognition test; format: functional, organism-based
How it was run: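 Male adult C57Bl6 mice (8–9 weeks), lateral-ventricle cannula implanted one week before. 10-min habituation to empty open-field arena; 24 h later, 5-min acquisition with two identical objects, followed immediately by 5 µL i.c.v. infusion at 1 µL/min. 5-min retention test 24 h after acquisition with one familiar and one novel object; percentage exploration time per object, two-way ANOVA with Bonferroni.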

Mus musculus [16] = experiment: Pro-cognitive activity in C57Bl6 mouse assessed as attenuation of long-term memory deficit by measuring increase in exploration time for novel object by measuring discrimination index at 50 nmol/uL, icv measured after 24 hrs by novel object recognition test; format: functional; how it was run: as §2
Mus musculus [17] = experiment: Pro-cognitive activity in C57Bl6 mouse assessed as attenuation of long-term memory deficit by measuring increase in exploration time for novel object by measuring discrimination index at 25 nmol/uL, icv measured after 48 hrs by novel object recognition test; format: functional
Mus musculus [18] = experiment: Pro-cognitive activity in C57Bl6 mouse assessed as attenuation of long-term memory deficit by measuring increase in exploration time for novel juvenile at 25 nmol/uL, icv measured after 48 hrs by novel object recognition test; format: functional, organism-based
How it was run: (§3)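 Male adult C57Bl6 mice (8–9 weeks), lateral-ventricle cannula implanted 7 days earlier. Social recognition: 10-min habituation to arena with two empty cups; 24 h later 10-min acquisition with an unfamiliar juvenile (3–4 weeks) under one wire cup. Immediately after, 5 µL i.c.v. infusion at 1 µL/min. Retention at 48 h with familiar and novel juvenile; percentage time exploring each cup (snout-to-cup contact).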

Mus musculus [19] = experiment: Pro-cognitive activity in C57Bl6 mouse assessed as attenuation of long-term memory deficit by measuring increase in exploration time for novel juvenile at 50 nmol/uL, icv measured after 48 hrs by novel object recognition test; format: functional, organism-based; how it was run: as §3
Mus musculus [20] = experiment: Pro-cognitive activity in C57Bl6 mouse assessed as attenuation of long-term memory deficit by measuring increase in exploration time for novel juvenile by measuring discrimination index at 25 nmol/uL, icv measured after 48 hrs by novel object recognition test; format: functional
How it was run: (§4)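 Social recognition in adult male C57Bl6 mice with intracerebroventricular cannulae. Habituation was 10 min with two empty cups. Twenty-four hours later, a novel 3–4-week-old juvenile was placed under one cup for 10 min of exploration, followed immediately by a 5 µL infusion at 1 µL/min. Retention 48 h later offered familiar versus novel juvenile, scoring snout-to-cup contact. DI = (tN−tF)/(tN+tF).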

Mus musculus [21] = experiment: Pro-cognitive activity in C57Bl6 mouse assessed as attenuation of long-term memory deficit by measuring increase in exploration time for novel juvenile by measuring discrimination index at 50 nmol/uL, icv measured after 48 hrs by novel object recognition test; format: functional; how it was run: as §4
[22] = Toxicity in C57Bl6 mouse assessed as reduction in distance travel at 50 nmol/uL administered directly into lateral ventricle by open field test; conditions: in vivo, icv_or_intrathecal
How it was run: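 Cannulated adult male C57Bl6 mice were placed in a 60×70 cm open-field arena 30 min after a 5 µL lateral-ventricle infusion. Total distance travelled over a 5-min session was recorded by overhead video tracking.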

[23] = Toxicity in overnight fasted C57Bl6 mouse assessed as reduction in food intake at 50 nmol/uL administered directly into lateral ventricle measured for 2 hrs; conditions: in vivo, icv_or_intrathecal
How it was run: (§5)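 Overnight-fasted male C57Bl6 mice received a lateral-ventricle infusion. Food was presented 30 min later, and intake was recorded at 0.5 h intervals over 2 h as cumulative consumption corrected for body weight; n = 8–9 per group.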

Mus musculus [24] = experiment: Ex vivo activation of C57Bl6 mouse cortex homogenate CA assessed as increase in protein activity at 50 nmol/uL, icv measured after 30 mins by stopped flow spectrophotometric method; format: functional, organism-based
How it was run: (§6)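 Adult male C57Bl6 mice with lateral-ventricle cannulae received 5 µL at 1 µL/min. After 30 min, cortex and hippocampus were dissected on ice, homogenised in 20 mM Hepes pH 7.5 and spun at 20000g for 30 min. Stopped-flow CO2 hydration used 0.2 mM phenol red (557 nm), 20 mM NaClO4, 20°C and 1.7–17 mM CO2. Activity is expressed as % of vehicle mean; 6 mice/group.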

Mus musculus [25] = experiment: Ex vivo activation of C57Bl6 mouse hippocampus homogenate CA assessed as increase in protein activity at 50 nmol/uL, icv measured after 30 mins by stopped flow spectrophotometric method; format: functional, organism-based; how it was run: as §6
[26] = Toxicity in overnight fasted C57Bl6 mouse assessed as reduction in food intake at 50 nmol/uL administered directly into lateral ventricle measured for 30 mins; conditions: in vivo, icv_or_intrathecal, 0.5 h; how it was run: as §5

Sequence of Carbonic anhydrase 12 (Homo sapiens) (O43570 whole entry): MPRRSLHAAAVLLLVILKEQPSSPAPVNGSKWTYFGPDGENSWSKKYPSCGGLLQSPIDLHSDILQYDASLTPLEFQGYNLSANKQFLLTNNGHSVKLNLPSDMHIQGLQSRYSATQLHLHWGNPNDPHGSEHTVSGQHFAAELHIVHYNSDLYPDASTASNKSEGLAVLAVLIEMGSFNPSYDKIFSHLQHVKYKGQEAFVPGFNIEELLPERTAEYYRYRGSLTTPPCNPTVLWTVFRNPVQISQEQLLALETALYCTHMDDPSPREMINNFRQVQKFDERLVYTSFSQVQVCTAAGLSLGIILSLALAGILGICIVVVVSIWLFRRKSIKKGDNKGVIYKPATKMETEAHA
Sequence of Carbonic anhydrase 7 (Homo sapiens) (P43166 whole entry): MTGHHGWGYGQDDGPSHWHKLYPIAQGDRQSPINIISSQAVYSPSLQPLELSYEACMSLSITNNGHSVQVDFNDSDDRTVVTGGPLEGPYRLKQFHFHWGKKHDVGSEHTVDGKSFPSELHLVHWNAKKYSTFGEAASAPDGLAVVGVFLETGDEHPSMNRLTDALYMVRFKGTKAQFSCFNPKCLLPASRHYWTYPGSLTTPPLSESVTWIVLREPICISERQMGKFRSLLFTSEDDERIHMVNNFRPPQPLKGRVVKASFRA
Sequence of Carbonic anhydrase 14 (Homo sapiens) (Q9ULX7 whole entry): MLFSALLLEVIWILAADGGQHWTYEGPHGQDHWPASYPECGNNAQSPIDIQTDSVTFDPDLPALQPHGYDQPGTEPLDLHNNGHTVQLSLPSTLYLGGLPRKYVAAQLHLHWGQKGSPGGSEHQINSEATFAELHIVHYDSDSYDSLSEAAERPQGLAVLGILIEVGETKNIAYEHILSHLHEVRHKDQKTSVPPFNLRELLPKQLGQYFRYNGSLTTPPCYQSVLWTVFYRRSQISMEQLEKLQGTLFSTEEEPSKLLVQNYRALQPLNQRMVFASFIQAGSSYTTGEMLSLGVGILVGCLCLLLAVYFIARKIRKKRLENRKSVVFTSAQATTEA
Sequence of Carbonic anhydrase 4 (Homo sapiens) (P22748 whole entry): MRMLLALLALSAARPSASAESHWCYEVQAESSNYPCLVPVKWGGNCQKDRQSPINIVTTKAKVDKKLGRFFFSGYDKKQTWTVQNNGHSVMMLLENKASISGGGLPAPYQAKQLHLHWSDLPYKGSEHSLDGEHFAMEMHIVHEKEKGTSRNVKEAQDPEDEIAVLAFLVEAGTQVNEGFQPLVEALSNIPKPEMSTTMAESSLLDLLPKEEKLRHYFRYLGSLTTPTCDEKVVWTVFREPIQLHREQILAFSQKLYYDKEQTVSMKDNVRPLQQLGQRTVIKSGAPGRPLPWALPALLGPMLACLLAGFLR
Sequence of Carbonic anhydrase 3 (Homo sapiens) (P07451 whole entry): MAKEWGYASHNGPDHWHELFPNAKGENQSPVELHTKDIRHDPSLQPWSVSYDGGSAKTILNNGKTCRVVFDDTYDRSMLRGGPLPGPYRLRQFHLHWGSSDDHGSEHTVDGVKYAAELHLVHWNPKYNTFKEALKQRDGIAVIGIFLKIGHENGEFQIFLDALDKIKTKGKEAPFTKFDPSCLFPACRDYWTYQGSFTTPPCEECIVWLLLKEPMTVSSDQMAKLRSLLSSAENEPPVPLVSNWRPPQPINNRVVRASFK
Sequence of Carbonic anhydrase 5A, mitochondrial (Homo sapiens) (P35218 whole entry): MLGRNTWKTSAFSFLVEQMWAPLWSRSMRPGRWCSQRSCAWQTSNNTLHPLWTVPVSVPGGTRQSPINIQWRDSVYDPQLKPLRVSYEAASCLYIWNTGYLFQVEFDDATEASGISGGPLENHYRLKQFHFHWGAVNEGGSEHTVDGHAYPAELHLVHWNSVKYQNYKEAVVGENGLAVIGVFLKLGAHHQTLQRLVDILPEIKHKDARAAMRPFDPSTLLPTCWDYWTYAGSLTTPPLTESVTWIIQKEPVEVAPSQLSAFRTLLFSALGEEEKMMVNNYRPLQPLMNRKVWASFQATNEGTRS
Sequence of Carbonic anhydrase 5B, mitochondrial (Homo sapiens) (Q9Y2D0 whole entry): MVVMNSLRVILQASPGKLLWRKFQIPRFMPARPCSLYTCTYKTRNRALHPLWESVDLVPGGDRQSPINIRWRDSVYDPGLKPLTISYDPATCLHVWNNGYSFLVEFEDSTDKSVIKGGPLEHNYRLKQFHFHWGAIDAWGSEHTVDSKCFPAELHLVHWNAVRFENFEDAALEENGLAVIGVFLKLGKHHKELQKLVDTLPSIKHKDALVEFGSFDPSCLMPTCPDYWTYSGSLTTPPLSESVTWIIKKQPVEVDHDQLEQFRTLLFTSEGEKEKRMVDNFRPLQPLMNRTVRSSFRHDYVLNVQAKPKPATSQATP
Sequence of Carbonic anhydrase 6 (Homo sapiens) (P23280 whole entry): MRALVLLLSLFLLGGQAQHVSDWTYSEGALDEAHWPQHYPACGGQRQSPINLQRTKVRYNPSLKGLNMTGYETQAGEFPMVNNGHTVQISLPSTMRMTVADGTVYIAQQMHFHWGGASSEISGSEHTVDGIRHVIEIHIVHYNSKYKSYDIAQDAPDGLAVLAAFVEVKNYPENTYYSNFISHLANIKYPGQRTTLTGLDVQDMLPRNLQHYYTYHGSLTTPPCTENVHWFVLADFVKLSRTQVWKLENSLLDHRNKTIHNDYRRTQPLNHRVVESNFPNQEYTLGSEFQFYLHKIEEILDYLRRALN
Sequence of Carbonic anhydrase 13 (Homo sapiens) (Q8N1Q1 whole entry, looked up): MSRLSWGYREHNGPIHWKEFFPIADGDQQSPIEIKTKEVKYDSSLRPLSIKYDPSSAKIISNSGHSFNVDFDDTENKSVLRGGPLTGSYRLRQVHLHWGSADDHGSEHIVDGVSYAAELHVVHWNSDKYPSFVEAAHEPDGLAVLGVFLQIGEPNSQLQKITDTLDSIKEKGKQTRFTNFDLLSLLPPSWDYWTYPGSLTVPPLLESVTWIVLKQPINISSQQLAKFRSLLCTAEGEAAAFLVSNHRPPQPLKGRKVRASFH
Sequence of Carbonic anhydrase 1 (Homo sapiens) (P00915 2-261 limits assumed): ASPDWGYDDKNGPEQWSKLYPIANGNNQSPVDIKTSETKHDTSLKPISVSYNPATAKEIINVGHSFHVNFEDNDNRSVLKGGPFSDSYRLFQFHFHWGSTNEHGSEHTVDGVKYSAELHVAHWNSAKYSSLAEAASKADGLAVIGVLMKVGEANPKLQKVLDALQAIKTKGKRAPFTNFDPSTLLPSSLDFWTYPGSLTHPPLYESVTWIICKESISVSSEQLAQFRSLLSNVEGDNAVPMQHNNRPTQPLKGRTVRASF

With `CC(N)C[Se]c1ccccc1` (stereo not given) the Ka ([1]; filed as activator) was 9.9 µM, the Ka [2] was > 100 µM and the Ka [3] was 14.3 µM. The Ka [4] was 8.6 µM, the Ka [5] was 14.7 µM and the Ka [6] was 26.3 µM. For the same molecule, the Ka ([7]; filed as activator) was 57.2 µM, the Ka [8] was 20.6 µM and the Ka ([9]; filed as activator) was 49.6 µM. The Ka [10] was 59.5 µM, the Ka [11] was 58.6 µM and the Ka [12] was 9.9 µM. The IC50 [13] was 9.79 µM, the Activity (Mus musculus [14]) was “inactive” and the Activity (Mus musculus [15]) was “Active”. For the same molecule, the Activity_index (Mus musculus [16]) was 0.206, the Activity_index (Mus musculus [17]) was 0.006 and the Activity (Mus musculus [18]) was “inactive”. The Activity (Mus musculus [19]) was “Active”, the Activity_index (Mus musculus [20]) was 0.011 and the Activity_index (Mus musculus [21]) was 0.156. The Activity [22] was “Non-Toxic”, the Activity [23] was “Non-Toxic” and the Activity (Mus musculus [24]) was “Active”. The Activity (Mus musculus [25]) was “Active”.

In the case of `CC(N)Cc1ccccc1` (stereo not given) [AMPHETAMINE], the Ka [1] is reported as > 150 µM, the Ka [2] is reported as > 150 µM and the Ka [3] is reported as 87.7 µM. The Ka [4] was 0.094 µM, the Ka [5] was 0.81 µM and the Ka [6] was 2.56 µM. The Ka [7] was > 150 µM, the Ka [8] was 0.91 µM and the Ka [9] was > 150 µM. The Ka [10] was 0.64 µM, the Ka [11] was 24.1 µM and the Ka [12] was 9.15 µM. For the same molecule, the Activity [22] was “Toxic”, the Activity [23] was “Toxic” and the Activity [26] was “Toxic”.
